# Hits are enriched below; roughly 6.4% of the tested compounds scored in any of these assays.
# MPTP inh – inhibitors of mitochondrial permeability transition pore; AID 602449; 360,000 tested, 1.4% active; inhibition, % at 10 µM; isolated mouse mitochondria, Ca2+ swelling absorbance, 30 min;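 active = inhibition of 50% or more, scaled per plate between neutral and stimulator controls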;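 note: 0% = DMSO wells given calcium and 100% = 1 mM EGTA wells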
# CHOP inhibitor – inhibitors of CHOP induction in ER stress response; CHO-K1 CHOP-promoter luciferase, tunicamycin-induced, 15-18 h; inhibition, % at 10 µM; 220,000 tested, 3.8% active;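 active = compounds that reduced the stress-induced luciferase reporter signal by more than about 70% of percent inhibition, limit read from the data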;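 note: 0% = tunicamycin plus vehicle and 100% = wells without tunicamycin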
# EBV gp42 block – blocks Epstein-Barr virus glycoprotein 42 binding. Fluorescence polarization binding assay, mP read-out. 220,000 tested, 0.42% active. inhibition, % (tested at 21.74 µM); in the data active = inhibition above about 50%
# Target sequence (Q1HVG2 whole entry, looked up): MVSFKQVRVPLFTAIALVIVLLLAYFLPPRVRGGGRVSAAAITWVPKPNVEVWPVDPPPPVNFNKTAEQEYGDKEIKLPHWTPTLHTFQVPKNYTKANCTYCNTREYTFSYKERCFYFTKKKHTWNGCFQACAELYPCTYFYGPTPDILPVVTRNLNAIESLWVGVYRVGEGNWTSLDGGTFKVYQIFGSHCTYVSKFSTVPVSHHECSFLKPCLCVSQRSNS
# TbMetRS inhib – Trypanosoma brucei MetRS inhibition; inhibition, % at 11.9 µM; 360,000 tested, 0.4% active; AID 624268; purified T. brucei MetRS, ATP depletion, Kinase-Glo luminescence;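 active = inhibition above a per-plate cutoff of the control wells' mean inhibition plus 3 SD, cut at about 5.5% in these data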;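 note: 0% = DMSO wells median and 100% = median of wells with control inhibitor compound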
#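 Dosing: 11.9 µM single point; system: parasite MetRS enzyme; technique: luminescence of leftover ATP; times: 15 min enzyme-compound preincubation, 2 h reaction, 10 min detection, 25 °C; replicates: each compound tested once; read-out basis: percent inhibition relative to median high and low control wells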
# WT yeast gro inh – growth inhibition of WT yeast, mitochondrial fusion screen | mitochondrial fusion phenotypic screen, WT strain | inhibition, % at 10 µM | 190,000 tested, 2.1% active | AID 1362; in the data active = inhibition above about 58%; tested in S. cerevisiae
# GRIN3A LBD mod – modulators (binders) of human NR3A ligand-binding domain. Tm shift relative to glycine control, % at 25 µM. NR3A LBD differential scanning fluorimetry, Tm shift; 0% = protein alone, 100% = glycine-bound protein. 340,000 tested, 2.5% active. AID 1259313;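 active = melting temperature shift of at least 10% of the positive control shift, at one fixed dose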
# MPTP counter – Rhodamine 123 counter-screen of mitochondrial pore hits; shares compounds with MPTP inh; inhibition, % at 10 µM; isolated mitochondria, membrane potential, Rhodamine 123 fluorescence; 5,000 tested, 78% active; in the data active = inhibition above about 22%;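 note: 0% = DMSO vehicle and 100% = positive control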
# MPTP abs DR – MPTP inhibition, dose response swelling confirmation; shares compounds with MPTP inh; isolated mitochondria swelling, absorbance; IC50, µM; 780 tested, 58% active; AID 651561; in the data active = IC50 below about 20 µM
# MPTP cs DR – MPTP inhibitor counter-screen activity, dose response; shares compounds with MPTP inh; isolated mitochondria counterscreen, fluorescence read-out; IC50, µM; 780 tested, 49% active; in the data active = IC50 below about 80 µM
# Starred values were filed as active, the others as inactive; i = inactive; nt = not tested or not shown.
SMILES,MPTP inh,CHOP inhibitor,EBV gp42 block,TbMetRS inhib,WT yeast gro inh,GRIN3A LBD mod,MPTP counter,others
Cc1cc2nc(C)n(CCCNC(=O)Nc3cccc4ccccc34)c2cc1C,88*,75*,-69,0,-9,-3,91*,
Cc1cccc(N2C(=O)/C(=C/c3cccnc3)SC2=S)c1,1,33,-14,0,nt,-4,nt,
Cc1cc(OCC(=O)NCCN2CCOCC2)cc(C)c1Br,0,28,-13,-1,-17,-2,nt,
O=C(/C=C/c1cc([N+](=O)[O-])ccc1OC(F)F)Nc1cccc([N+](=O)[O-])c1,89*,26,-1,0,nt,2,10,MPTP abs DR=8.2*;MPTP cs DR=<2.5*
O=C(Cc1ccc(Cl)cc1)Nc1ncc([N+](=O)[O-])s1,96*,21,-8,0,13,-7,89*,
N#CC1=C(N)SC(N)=C(C#N)C1Cc1ccccc1,77*,33,-79,0,14,-3,73*,
Cc1ccc2c(c1)C(SCC(=O)NCCc1ccccc1)CC1(CCCC1)O2 (stereo not drawn),1,60,-2,0,26,-11,nt,
O=[N+]([O-])c1ccc(N2CCCC2)cc1N1CCCC1,2,6,-22,-1,-5,-2,nt,
O=C(Cc1ccc(Br)cc1)Nc1ncc([N+](=O)[O-])s1,74*,47,8,1,nt,4,82*,
Cc1ccc(NC(=S)/C(C#N)=C2/Nc3ccccc3S2)cc1,65*,nt,nt,0,nt,nt,39*,
Clc1cccc(-c2nnc(-c3ccccc3)o2)c1,-2,20,15,-1,12,-1,nt,
COc1cccc(OCCn2cc(C(C)=O)c3ccccc32)c1,61*,nt,nt,-2,nt,1,56*,
CCOC(=O)Cn1c(=N)n(CCOc2cccc(C)c2)c2ccccc21,88*,-3,-11,3,10,0,0,MPTP abs DR=5.3*;MPTP cs DR=57*
COc1ccc(NC(=O)c2ccc(-c3ccc(-c4noc(C)n4)cc3C)cc2)cc1N1CCN(C)CC1,81*,5,nt,0,nt,2,-19,
CC(=O)c1cn(CCOc2cc(C)ccc2C)c2ccccc12,97*,nt,nt,-1,nt,0,83*,
O=C(COc1cccc(C(F)(F)F)c1)N1CCN(c2ccc(O)cc2)CC1,7,18,13,0,-2,1,nt,
O=C(NCCc1c[nH]c2ccccc12)c1ccc2[nH]c(=O)c(=O)[nH]c2c1,-1,nt,nt,0,nt,-3,nt,
COc1ccc(CNC(=O)CCC(=O)N2CCN(C(C)=O)CC2)cc1,0,nt,nt,0,nt,-1,nt,
CC(=O)N1CCN(C(=O)c2oc3ccccc3c2C)CC1,0,nt,nt,0,nt,4,nt,
NCCCCc1ccc2ccc3cccc4ccc1c2c34,89*,nt,nt,0,nt,-2,-15,MPTP abs DR=6.2*;MPTP cs DR=53*
CCOc1ccc(/C=C/[N+](=O)[O-])c2ccccc12,4,51,-3,0,-9,3,nt,
CN1C(C(=O)NCC2CC2)CC2Cn3c(nc4cc5ccccc5cc43)C21 (stereo not drawn),-1,-5,-19,0,nt,-7,nt,
O=[N+]([O-])c1ccc(/C=N/NC(=S)Nc2ccc(Cl)cc2Cl)s1,52*,-24,-21,-1,nt,11*,61*,
CSc1ccc(NC(=O)NCCCN2CCN(c3ccccc3F)CC2)cc1,62*,20,-20,0,11,-4,0,MPTP abs DR=i;MPTP cs DR=29*
Cc1ccc(S(=O)(=O)N/N=C2/CC(c3ccccc3)Oc3ccccc32)cc1[N+](=O)[O-] (stereo not drawn),78*,-15,-13,0,43,25*,76*,
SMILES,MPTP inh,CHOP inhibitor,EBV gp42 block,TbMetRS inhib,WT yeast gro inh,GRIN3A LBD mod,MPTP counter,others
OC(CNCc1ccccc1)COc1ccccc1 (stereo not drawn),-1,nt,nt,0,nt,2,nt,
O=C(Nc1ccc(Oc2ccsc2C(=O)O)cc1)c1ccccc1F,0,nt,nt,-1,nt,4,nt,
Nn1c(SCC(=O)N2CCCC2=O)nnc1-c1cccs1,0,nt,nt,0,nt,4,nt,
CN(C)CCCN1c2ccccc2Sc2ccc(Cl)cc21,91*,9,-1,0,45,2,-17,MPTP abs DR=5*;MPTP cs DR=>80
O=C(Cn1c2ccc(F)cc2c2nc3n(c(=O)c21)CCS3)N1CCCC1,0,nt,nt,-1,nt,-1,nt,
Cc1ccc2nc(/C(C#N)=C\c3ccc(N4CCCCC4)c([N+](=O)[O-])c3)[nH]c2c1,56*,79*,13,-1,11,-1,64*,
Cc1ccc(Oc2cc([N+](=O)[O-])cc3c2C(=O)Nc2ccccc2O3)cc1,56*,45,-78,-1,64*,-7,29*,
CC(/C=C/c1ccc(O)cc1)=NNc1ccccc1,0,nt,nt,0,nt,9,nt,
CCn1ccnc1CN(C)Cc1cn(-c2ccccc2)nc1-c1ccc(OC)cc1F,-3,6,-11,0,15,-2,nt,
O=C(Nc1ccccc1-c1nc2ccccc2[nH]1)c1ccc(N2C(=O)CCC2=O)cc1,-2,4,-1,-1,-1,9,nt,
O=C(CSc1ncc(C(=O)O)n1-c1ccc(F)cc1)NCc1ccc2c(c1)OCO2,-2,14,-17,-1,-12,-2,nt,
C=C(C)Cn1c(SCC(=O)N/N=C/c2c(O)ccc3ccccc23)nc2ccccc2c1=O,66*,19,-43,0,-31,-2,56*,
Cc1ccc(/C(=N/Nc2nc3ccccc3s2)C2=C(O)c3ccccc3C2=O)cc1,90*,35,-12,0,24,19*,71*,
Cc1ccccc1NC(=S)NC(NC(=O)c1ccccc1C)C(Cl)(Cl)Cl (stereo not drawn),78*,1,-10,-1,4,-3,88*,
Cc1cccc(NC(=O)C(C)OC(=O)c2ccccc2NS(=O)(=O)c2cc(C)c(C)c([N+](=O)[O-])c2)c1 (stereo not drawn),93*,9,-29,0,9,-13,65*,
COc1ccc(NC(=O)COC(=O)CNS(=O)(=O)c2ccccc2)cc1OC,120*,-7,-14,0,-5,-1,-3,
O=C(COc1ccc2ccccc2c1)Nc1ccncc1,98*,-4,-3,-1,0,2,100*,
O=C(/C=C/Nc1ccccc1)c1ccccc1,1,37,-21,0,-5,nt,nt,
S=C(Nc1ccc(Oc2ccccc2)cc1)N1CCN(c2ccccn2)CC1,80*,27,20,-1,25,-1,79*,
CCC(C)(C)n1nnnc1C(c1cccs1)N1CCCCC1 (stereo not drawn),1,4,-20,-1,8,0,nt,
Cc1cc(=O)[nH]c2c1c(C)nn2-c1ccccc1,0,28,2,-2,-4,0,nt,
CCCC(C)NC(=O)COc1ccc(Sc2ccc(OCC(=O)NC(C)CCC)cc2)cc1 (stereo not drawn),78*,57,-14,-1,4,4,34*,
O=C(Nc1ccccc1)Nc1nnc(Cc2ccc([N+](=O)[O-])cc2)s1,93*,90*,-28,1,7,16*,89*,
